Assays:
[1] = Oral bioavailability in rat (dose 1 mg/kg); assay type: ADME, organism-based; details: in vivo
Outline: (§1)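 Rats were given a single 1 mg/kg oral dose, as a 0.25% methylcellulose suspension or as a solution in EtOH/PG (20:80). Animals were sacrificed at 30 min and 1, 2, 4, 8 and 16 h, with blood collected into EDTA. Plasma was separated by centrifugation and extracted liquid–liquid. Analysis was by LC/MS/MS. Each value is a single determination or the average of two.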

[2] = The clearance was measured in dogs after intravenous administration of 1 mg/kg dose; assay type: ADME, organism-based, Canis lupus familiaris; design: dose 1 mg/kg, route intravenous; details: dog, in vivo
Outline: (§2)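 Dogs (n = 4–6) received 1 mg/kg iv in an ethanol/PEG-based cosolvent vehicle. Plasma was extracted liquid–liquid and quantified by LC/MS/MS. Clearance, steady-state volume and elimination half-life were derived from the concentration–time curves.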

[3] = The volume of distribution at steady state was measured in dogs after intravenous administration of 1 mg/kg dose; assay type: ADME, organism-based, Canis lupus familiaris; design: dose 1 mg/kg, route intravenous; details: dog, in vivo, read-out: Vss; outline: as §2
[4] = The Elimination half-life was measured in dogs after intravenous administration of 1 mg/kg dose; assay type: ADME, organism-based, Canis lupus familiaris; design: dose 1 mg/kg, route intravenous; details: dog, in vivo; outline: as §2
Canis familiaris = experiment: The Plasma area under the compound concentration -time curve was measured in dogs after oral administration of 1 mg/kg dose; assay type: ADME, organism-based, Canis lupus familiaris; design: dose 1 mg/kg, route oral; details: dog, in vivo
Rattus norvegicus = experiment: The Plasma area under the compound concentration -time curve was measured in rats after oral administration of 1 mg/kg dose; assay type: ADME, organism-based; design: dose 1 mg/kg, route oral; details: in vivo; outline: as §1
[5] = The Brain concentration compared to plasma concentration in rats at steady state after intravenous infusion; details: rat, brain and plasma, read-out: B/P
[6] = Oral bioavailability in dog (dose 1 mg/kg); assay type: ADME, organism-based, Canis lupus familiaris; details: in vivo
[7] = The Peak plasma concentration was measured in dogs after oral administration of 1 mg/kg dose; assay type: ADME, organism-based, Canis lupus familiaris; design: dose 1 mg/kg, route oral; details: dog
[8] = The Peak plasma concentration was measured in rats after oral administration of 1 mg/kg dose; assay type: ADME, organism-based; design: dose 1 mg/kg, route oral; details: rat; outline: as §1
[9] = The time reach to maximum Peak plasma concentration was measured in dogs after oral administration of 1 mg/kg dose; assay type: ADME, organism-based, Canis lupus familiaris; design: dose 1 mg/kg, route oral; details: dog
[10] = molecular target: T1, Corticotropin-releasing factor receptor 1 (Homo sapiens, UniProt P34998); experiment: Binding affinity to recombinant human Corticotropin releasing factor receptor 1 (hCRF1) expressed in 293EBNA cells; assay type: cell-based
T1 sequence (P34998 whole entry): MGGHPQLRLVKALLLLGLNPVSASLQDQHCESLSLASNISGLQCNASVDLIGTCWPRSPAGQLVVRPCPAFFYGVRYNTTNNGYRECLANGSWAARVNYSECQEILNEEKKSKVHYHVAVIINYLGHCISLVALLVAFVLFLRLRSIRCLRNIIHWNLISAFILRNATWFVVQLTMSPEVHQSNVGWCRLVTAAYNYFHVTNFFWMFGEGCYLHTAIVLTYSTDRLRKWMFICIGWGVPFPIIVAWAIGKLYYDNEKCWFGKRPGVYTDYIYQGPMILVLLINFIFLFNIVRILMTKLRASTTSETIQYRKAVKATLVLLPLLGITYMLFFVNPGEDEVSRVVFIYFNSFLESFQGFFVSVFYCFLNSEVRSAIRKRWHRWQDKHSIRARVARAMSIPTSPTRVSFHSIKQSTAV

| Ki [10] [nM] | SMILES | other results |
| --- | --- | --- |
| 33.7 | CCCCN(CC)c1nc(C)nc2c1nnn2-c1ccc(C(C)=O)cc1Br | – |
| 12.4 | CCN(CC)c1nc(C)nc2c1ncn2-c1ccc(C(C)C)cc1Br | – |
| 15.3 | COCCN(CCOC)c1nc(C)nc2c1nnn2-c1ccc(C(C)C)cc1SC | – |
| 20.4 | CCCCN(CC)c1nc(C)nc2c1nnn2-c1ccc(Br)cc1Br | – |
| 32.5 | CCCCN(CCCC)c1nc(C)nc2c1nnn2-c1ccc(C(C)C)cc1Br | – |
| 4.4 | CCCCN(CC)c1nc(C)nc2c1nnn2-c1c(Cl)cc(OC)cc1OC | – |
| 25 | CCCCN(CC)c1nc(C)nc2c1ncn2-c1c(C)cc(C)cc1C | – |
| 1.9 | CCC(COC)Oc1nc(C)nc2c1nnn2-c1ccc(C(C)C)cc1Br (stereo unspecified) | bioavailability [1]: 6%; AUC T (Rattus norvegicus): 0.021 µM·h; Cmax [8]: 5.9 nM |
| 25.3 | CCC(CO)Nc1nc(C)nc2c1nnn2-c1ccc(C(C)C)cc1Br (stereo unspecified) | – |
| 123 | CCN(c1nc(C)nc2c1nnn2-c1ccc(C(C)C)cc1Br)C(COC)COC | – |
| 36.7 | COCC(Cc1ccccc1)Nc1nc(C)nc2c1nnn2-c1ccc(C(C)C)cc1Br (stereo unspecified) | – |
| 9.8 | COCCN(CCOC)c1cc(C)nc2c1nc(C)n2-c1ccc(C(C)C)cc1Br | – |
| 4.5 | CCCCC(CCCC)Nc1nc(C)nc2c1nnn2-c1ccc(C(C)C)cc1Br | – |
| 476 | COCCN(CCOC)c1cc(C)nc2c1nnn2-c1ccc(C(C)C)cc1S(C)(=O)=O | – |
| 10.3 | COCC(COC)Nc1nc(C)nc2c1nnn2-c1ccc(C(C)C)cc1Br | – |
| 27.5 | CCCCN(CC)c1nc(C)nc2c1nnn2-c1c(C)cc(C)cc1C | – |

| Ki [10] [nM] | SMILES | other results |
| --- | --- | --- |
| 287 | CCCCN(CC)c1ncnc2c1nnn2-c1ccc(C(C)C)cc1Br | – |
| 21 | COCCN(CCOC)c1nc(C)nc2c1nnn2-c1c(Cl)cc(OC)cc1OC | – |
| 133 | CCCCN(CC)c1nc(C)nc2c1nc(-c1ccccc1)n2-c1c(Cl)cc(OC)cc1OC | – |
| 195 | COCC(C)(C)Nc1nc(C)nc2c1nnn2-c1ccc(C(C)C)cc1Br | – |
| 29 | CCCCNc1nc(C)nc2c1c(C)c(C)n2-c1c(C)cc(C)cc1C | – |
| 8 | CCC(CCOC)Nc1nc(C)nc2c1ncn2-c1ccc(C(C)C)cc1Br (stereo unspecified) | bioavailability [1]: 7%; AUC T (Rattus norvegicus): 0.03 µM·h; Cmax [8]: 19.9 nM |
| 59.4 | CCC(COC)Nc1nc(C)nc2c1nnn2-c1c(C)cc(C)cc1C (stereo unspecified) | – |
| 48.2 | COCCN(CCOC)c1nc(C)nc2c1nnn2-c1c(Br)cc(OC)cc1N(C)C | – |
| 69.6 | CCCCNc1nc(C)nc2c1nnn2-c1ccc(C(C)C)cc1Br | – |
| 0.8 | CCCC(CCC)Nc1nc(C)nc2c1nnn2-c1ccc(Br)cc1Br | – |
| 10.6 | CCCCN(CC)c1nc(C)nc2c1nnn2-c1ccc(SC)cc1Br | – |
| 3.9 | CCCCN(CC)c1cc(C)nc2c1nc(C)n2-c1ccc(C(C)C)cc1Br | – |
| 21.3 | COCC(COC)N(C)c1nc(C)nc2c1nnn2-c1ccc(C(C)C)cc1Br | – |
| 7.5 | CCCCN(CC)c1nc(C)nc2c1nnn2-c1ccc(C(C)C)cc1Br | bioavailability [1]: 26.5%; clearance [2]: 9.25 mL/min/kg; Vd [3]: 7.54 L/kg; half-life [4]: 26 h; AUC T (Canis familiaris): 0.824 µM·h; AUC T (Rattus norvegicus): 0.471 µM·h; bioavailability [6]: 18.4%; Cmax [7]: 141 nM; Cmax [8]: 49.2 nM; Tmax [9]: 1.25 h |
| 0.84 | CCCCN(CC)c1nc(C)nc2c1c(C)c(C)n2-c1c(C)cc(C)cc1C [ANTALARMIN] | – |

The remaining lines, values behind:

| SMILES | Ki [10] [nM] | other results |
| --- | --- | --- |
| COCCN(CCOC)c1nc(C)nc2c1nnn2-c1ccc(C(C)C)cc1Br | – | bioavailability [1]: 17%; clearance [2]: 7.97 mL/min/kg; Vd [3]: 15.6 L/kg; half-life [4]: 33.2 h; AUC T (Canis familiaris): 0.914 µM·h; AUC T (Rattus norvegicus): 0.098 µM·h; Kp [5]: 0.6; F [6]: 30.7%; Cmax [7]: 308 nM; Cmax [8]: 30 nM; Tmax [9]: 0.67 h |
| CCCC(CC)Nc1nc(C)nc2c1nnn2-c1ccc(C(C)C)cc1Br (stereo unspecified) | 2.8 | – |
| CCCCC(CC)Oc1nc(C)nc2c1ncn2-c1ccc(C(C)C)cc1Br (stereo unspecified) | 2.9 | – |
| Cc1nc(N(CCO)CCO)c2nnn(-c3ccc(C(C)C)cc3Br)c2n1 | 3460 | – |
| COCCN(CCOC)c1nc(C)nc2c1nnn2-c1ccc(N(C)C)cc1C(F)(F)F | 23.5 | – |
| COCCN(Cc1ccccc1)c1nc(C)nc2c1nnn2-c1ccc(C(C)C)cc1Br | 5 | bioavailability [1]: 15.5%; clearance [2]: 8.72 mL/min/kg; Vd [3]: 24.7 L/kg; half-life [4]: 46.7 h; AUC T (Canis familiaris): 0.366 µM·h; AUC T (Rattus norvegicus): 0.137 µM·h; Kp [5]: 0.2; bioavailability [6]: 7.3%; Cmax [7]: 39 nM; Cmax [8]: 12.5 nM; Tmax [9]: 0.8 h |
| CCC(COC)N(C)c1nc(C)nc2c1nnn2-c1ccc(C(C)C)cc1Br (stereo unspecified) | 11.2 | – |
| CCC(CC)Nc1nc(C)nc2c1nnn2-c1c(C)cc(C)cc1C | 5.7 | – |
| COCCN(Cc1cccnc1)c1nc(C)nc2c1nnn2-c1ccc(C(C)C)cc1Br | 48.5 | – |
| COCCN(CCOC)c1nc(C)nc2c1c(C)c(C)n2-c1c(C)cc(C)cc1C | 7.1 | – |
| CCC(CO)Nc1nc(C)nc2c1c(C)c(C)n2-c1c(C)cc(C)cc1C (stereo unspecified) | 27.3 | – |
| CCOCC(COCC)Oc1nc(C)nc2c1nnn2-c1ccc(C(C)C)cc1Br | 39.7 | – |
| CCCCN(CC)c1nc(C)nc2c1nnn2-c1ccc(N(C)C)cc1C(F)(F)F | 15.4 | – |
| COCCN(CCOC)c1nc(C)nc2c1nnn2-c1ccc(Br)cc1Br | 7.4 | – |
| CCCCN(CC)c1nc(C)nc2c1nnn2-c1ccc(S(C)(=O)=O)cc1Br | 100 | – |
| COCCN(CCOC)c1nc(C)nc2c1nnn2-c1c(C)cc(C)nc1C | 416 | – |
| CCN(CCOC)c1nc(C)nc2c1nnn2-c1c(C)cc(C)cc1C | 20.7 | – |
| C=CCN(CCOC)c1nc(C)nc2c1nnn2-c1ccc(C(C)C)cc1Br | 4.3 | – |
| Cc1nc(N2CCCCC2)c2nnn(-c3ccc(C(C)C)cc3Br)c2n1 | 46 | – |
| CCCCN(CC)c1nc(C)nc2c1nc(C(F)(F)F)n2-c1ccc(C(C)C)cc1Br | 1.4 | – |
| COCCN(CCOC)c1nc(C)nc2c1nnn2-c1ccc(C(C)C)cc1 | 3920 | – |
| CCCCC(CC)Oc1nc(C)nc2c1nnn2-c1ccc(C(C)C)cc1Br (stereo unspecified) | 1.5 | – |
| CCCC(CC)Nc1nc(C)nc2c1ncn2-c1ccc(C(C)C)cc1Br (stereo unspecified) | 4.4 | – |
| CCC(COC)Nc1nc(C)nc2c1nnn2-c1ccc(C(C)C)cc1Br (stereo in doubt; 4x) | 6.1 | bioavailability [1]: 21%; clearance [2]: 7.38 mL/min/kg; Vd [3]: 10.1 L/kg; half-life [4]: 19 h; AUC T (Canis familiaris): 3.14 µM·h; AUC T (Rattus norvegicus): 0.146 µM·h; Kp [5]: 0.6; bioavailability [6]: 53.1%; Cmax [7]: 546 nM; Cmax [8]: 30.7 nM; Tmax [9]: 0.5 h |
| CCC(COC)Nc1nc(C)nc2c1nnn2-c1ccc(C(C)C)cc1Br (stereo in doubt; 4y) | 7.5 | – |
| CCC(COC)Nc1nc(C)nc2c1nnn2-c1ccc(C(C)C)cc1Br (stereo in doubt; 4z) | 9.4 | – |
| CCCCN(CC)c1nc(C)nc2c1c(C)cn2-c1c(C)cc(C)cc1C [CP-154526] | 1.61 | – |
